Only some compounds are listed: those with a hit (about 2.9% of all), similar ones and a draw of the others.
SENP8 block-1: blocks the human protease SENP8; Q96LD8; purified SENP8, Z-RLRGG-aminoluciferin cleavage, luminescence; inhibition, % at 10 µM; 330,000 tested, 1.2% active; in the data active means inhibition above about 50%
HSP90 refold inh: HSP90 refolding inhibition in rabbit reticulocyte lysate; 290,000 tested, 0.91% active; AID 1789; inhibition, % at 5.6 µM; luciferase refolding luminescence, 3 h;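 active means inhibition above the screen-wide mean plus 3 SD, computed separately per campaign, cut at about 16% in these data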;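 further: 0% = DMSO wells and 100% = 60 µM geldanamycin wells; inhibitors lower the luminescence because luciferase stays unfolded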
SENP7 block: blocks the human protease SENP7; AID 434973; recombinant SENP7, Z-RLRGG-aminoluciferin luminescence, 40 min; Q9BQF6; 330,000 tested, 1.5% active; inhibition, % at 5 µM;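 active means inhibition above about 50% at the single test dose, limit read from the data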;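 further: plate controls were DMSO with enzyme for no effect and no enzyme buffer wells for full effect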
Target sequence (Q9BQF6 706-1050 limits assumed): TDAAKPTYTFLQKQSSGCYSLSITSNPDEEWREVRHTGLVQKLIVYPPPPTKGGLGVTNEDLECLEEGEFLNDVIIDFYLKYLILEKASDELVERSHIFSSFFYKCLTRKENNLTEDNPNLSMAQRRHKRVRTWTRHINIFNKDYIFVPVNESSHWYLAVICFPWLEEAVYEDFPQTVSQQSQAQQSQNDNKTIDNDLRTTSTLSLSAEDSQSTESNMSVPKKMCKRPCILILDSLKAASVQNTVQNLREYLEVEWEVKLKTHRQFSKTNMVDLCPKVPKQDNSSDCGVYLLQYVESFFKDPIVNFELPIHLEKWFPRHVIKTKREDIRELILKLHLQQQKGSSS
SENP6 inh: blocks the human protease SENP6. inhibition, % at 10 µM. Q9GZR1. 330,000 tested, 1.8% active. Recombinant SENP6 catalytic domain, aminoluciferin luminescence. AID 2599;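 active means inhibition above about 50% at the single tested dose, limit read from the data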;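 further: plate controls were DMSO wells with enzyme for no effect and DMSO wells lacking enzyme for full effect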
SENP1 FRET inh: SENP1 (human) catalytic domain inhibition; Q9P0U3; recombinant SENP1 catalytic domain, CyPet-SUMO1-YPet FRET cleavage; inhibition, % at 10 µM; 360,000 tested, 0.21% active; AID 624204;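 active means inhibition at least 30% at 10 µM, raw YFP signal under a set limit, fluorescence ratio 0.5 to 1.5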;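 further: 0% = enzyme with DMSO and 100% = no enzyme wells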
Target sequence (Q9P0U3 419-644 limits assumed): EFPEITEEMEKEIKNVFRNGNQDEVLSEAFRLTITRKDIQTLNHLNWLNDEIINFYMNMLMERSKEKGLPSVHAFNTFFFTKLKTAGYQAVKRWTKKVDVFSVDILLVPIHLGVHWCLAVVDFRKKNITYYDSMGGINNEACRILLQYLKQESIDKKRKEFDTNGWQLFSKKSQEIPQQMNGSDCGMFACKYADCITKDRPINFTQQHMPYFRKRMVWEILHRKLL
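system = hSENP1 catalytic domain, recombinant | reagent = SFCypet-SUMO1-SFYpet substrate at 25 nM | doses = one dose per compound, 10 µM, 0.5% DMSO | incubation = enzyme reaction for 50 min at room temperature, dark | measured by = FRET, CFP and YFP emission | controls = no-enzyme low, enzyme-DMSO high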
SENP8 block-2: blocks human SENP8 cleavage of Nedd8 substrate | recombinant SENP8, Nedd8 substrate fluorescence | inhibition, % at 20 µM | 360,000 tested, 0.64% active; in the data active means inhibition mostly above about 40%, no sharp cut-off; inactive means mostly below about 27%
HSP90 confirm: HSP90 inhibition, confirmation assay. shares compounds with HSP90 refold inh. rabbit reticulocyte lysate, luciferase refolding luminescence, 3 h. inhibition, % at 5.9 µM. 2,300 tested, 64% active. AID 1846; in the data active means inhibition above about 18%;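 further: 0% = vehicle wells and 100% = reference inhibitor wells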
FLuc counter: counter-screen for HSP90 inhibitors: inhibitors of firefly luciferase. shares compounds with HSP90 refold inh. purified native firefly luciferase, luminescence. inhibition, % at 5.9 µM. 2,300 tested, 48% active;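 active means inhibition above the mean inhibition of all tested sample wells plus 3 SD, cut at about 10% in these data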;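 further: 0% = DMSO with luciferase and 100% = wells lacking luciferase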
SENP8 confirm: confirmation of human SENP8 protease inhibitors; shares compounds with SENP7 block; Recombinant SENP8, Z-RLRGG-aminoluciferin luminescence, 60 min; inhibition, % at 12.5 µM; 6,200 tested, 40% active; AID 488912;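 active means mean inhibition across replicates above about 50%, limit read from the data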
SENP6 confirm: confirmation of human SENP6 protease inhibitors; AID 488915; shares compounds with SENP7 block; inhibition, % at 12.5 µM; 6,200 tested, 58% active; recombinant SENP6, Z-RLRGG-aminoluciferin luminescence
SENP7 confirm: human SENP7 inhibition, confirmed; inhibition, % at 12.5 µM; AID 488917; shares compounds with SENP7 block; 6,200 tested, 69% active; recombinant SENP7, Z-RLRGG-aminoluciferin luminescence, 40 min
Casp3 select: inhibits human caspase-3 in SENP selectivity test. shares compounds with SENP7 block. purified caspase-3, Z-DEVD-aminoluciferin luminescence, 60 min. inhibition, % at 12.5 µM. 6,200 tested, 60% active;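 active means mean inhibition above about 50%, limit read from the data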;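 further: plate controls were enzyme with DMSO for no effect and wells without caspase-3 for full effect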
SENP luc ctr: luminescence interference (SENP counter-screen) | AID 488919 | 6,200 tested, 39% active | Pre-incubated SENP8/Z-RLRGG-aminoluciferin, luciferase luminescence interference | shares compounds with SENP7 block | inhibition, % at 12.5 µM;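 active means mean inhibition above about 50% when retested at one dose, limit read from the data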;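 further: plate controls were DMSO wells with completed reaction for no effect and substrate without enzyme for full effect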
An asterisk follows results filed as active; nt = no result shown.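 How the source made its calls, unless noted: active means mean inhibition above about 50% in the one-dose retest (limit read from the data); inactive means the rest.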

SMILES	SENP8 block-1	HSP90 refold inh	SENP7 block	SENP6 inh	SENP1 FRET inh	SENP8 block-2	HSP90 confirm	FLuc counter	SENP8 confirm	SENP6 confirm	SENP7 confirm	Casp3 select	SENP luc ctr
COc1ccc(NC(=O)Nc2cccc(OC)c2)cc1	29	0	-9	35	2	6	nt	nt	nt	nt	nt	nt	nt
CCOC(=O)/C(=C(/C)N)C1CC(=O)NC1=O (stereo not given)	nt	nt	nt	nt	-2	-11	nt	nt	nt	nt	nt	nt	nt
O=C1CNCc2[nH]c3ccccc3c2N1c1ccccc1	2	-5	0	5	-7	-100	nt	nt	nt	nt	nt	nt	nt
O=C(Nc1ccc2ccccc2c1)c1ccc(Cl)cc1	-2	23*	51*	41	0	9	37*	17*	-8	15	33	67*	13
Cc1ccc(-c2nc(-c3ccncc3)no2)c(Cl)c1	75*	28*	89*	71*	-1	4	48*	47*	-8	10	42	28	27
Cc1c(O)ccc(/C=N/Nc2ncccc2[N+](=O)[O-])c1O	96*	21*	100*	97*	2	27	28*	28*	67*	77*	102*	75*	25
Cc1cc(C)c(C(=O)c2ccccc2C(=O)O)c(C)c1	nt	nt	nt	nt	1	18	nt	nt	nt	nt	nt	nt	nt
COC(=O)C(C(C)=O)C1=C/C(=N\S(=O)(=O)c2ccc(C)cc2)c2ccccc2C1=O (stereo not given)	-3	5	-3	3	4	9	nt	nt	nt	nt	nt	nt	nt
C[C@H](CO)N1C[C@H](C)[C@@H](CN(C)Cc2ccncc2)OCc2cnnn2CCCC1=O	nt	nt	nt	nt	0	4	nt	nt	nt	nt	nt	nt	nt
CCC(=O)Nc1cc(C)c(NC(=O)c2ccco2)cn1	-1	-1	1	-7	-1	18	nt	nt	nt	nt	nt	nt	nt
CS(=O)(=O)c1sc(C#N)c2c1C(=O)CC(c1ccccc1)C2 (stereo not given)	1	0	0	10	1	6	nt	nt	nt	nt	nt	nt	nt
Cc1cc(C(=O)Nc2nc3ccc(Cl)cc3s2)nn1C	-4	-11	48	-7	-1	-8	nt	nt	nt	nt	nt	nt	nt
O=C1C2C3CC(C(Br)C3Br)C2C(=O)N1c1nccs1 (stereo not given)	-5	nt	0	-13	3	18	nt	nt	nt	nt	nt	nt	nt
CC1(C)Oc2ccc(NC(=O)C3COc4ccccc4O3)cc2O1 (stereo not given)	27	27*	48	66*	-1	30	49*	44*	72*	72*	93*	71*	77*
COC(=O)c1ccc2nc(-c3cccc(N)c3)cn2c1	42	36*	66*	23	-3	-15	71*	54*	60*	62*	86*	86*	69*
O=c1c(C=NCc2cccnc2)c(C(F)(F)F)[nH]n1-c1nc2ccccc2s1	97*	42*	99*	97*	-2	4	35*	11*	100*	101*	103*	99*	99*
COc1ccc(N2CCN(C(=O)COC(=O)/C=C/c3ccc(C(F)(F)F)cc3)CC2)cc1	-12	nt	-10	-12	2	7	nt	nt	nt	nt	nt	nt	nt
CC(=O)c1c(C)[nH]c(C(=O)Nc2nc(-c3ccc(Cl)cc3)cs2)c1C	-9	-5	-9	-21	1	-113	nt	nt	nt	nt	nt	nt	nt
CON(C)S(=O)(=O)NC(=O)C1=C(N2CCCC2)COC1=O	0	nt	-4	12	0	8	nt	nt	nt	nt	nt	nt	nt
O=C(Nc1ccc(Br)cc1F)c1ccc2c(c1)OCCO2	80*	55*	86*	90*	1	3	50*	41*	-3	86*	98*	84*	19
O=c1c2c(nc3cc(-c4ccc(F)cc4)[nH]n13)CCCC2	38	18*	55*	54*	-1	-71	44*	29*	-2	8	22	37	5
O=C(Nc1nccs1)c1sc2ccccc2c1Cl	75*	23*	71*	88*	3	-88	50*	45*	2	58*	91*	70*	7
Cc1cc(/C=N/Nc2ncnc(N)c2[N+](=O)[O-])c(C)n1-c1ccccc1	94*	76*	97*	0	4	55*	95*	92*	6	61*	95*	52*	11
C/C(=N\OCc1cccc(C(=O)O)c1)c1ccc(Cl)cc1	97*	71*	101*	97*	-1	21	86*	87*	99*	100*	103*	97*	98*
Cc1ccoc1C(=O)Nc1ccc2ccccc2c1	96*	24*	99*	97*	-1	-2	56*	47*	96*	98*	102*	96*	92*
SMILES	SENP8 block-1	HSP90 refold inh	SENP7 block	SENP6 inh	SENP1 FRET inh	SENP8 block-2	HSP90 confirm	FLuc counter	SENP8 confirm	SENP6 confirm	SENP7 confirm	Casp3 select	SENP luc ctr
CCOc1ccc(C(=O)O/N=C(\N)c2ccccn2)cc1	97*	82*	100*	98*	0	7	82*	91*	98*	99*	102*	98*	73*
COc1ccccc1C(C#N)N1N=C(C)CC1(C)C (stereo not given)	4	-1	-2	-3	0	1	nt	nt	nt	nt	nt	nt	nt
CC1(C(=O)NS(=O)(=O)c2cccc(Cl)c2)CCN1C(=O)C1CCCCC1 (stereo not given)	nt	nt	nt	nt	3	2	nt	nt	nt	nt	nt	nt	nt
CN(C)c1ccc(-c2nc3ccccc3n2C)cc1	89*	28*	96*	91*	1	-261	64*	53*	96*	98*	102*	98*	96*
Cn1c(=O)c2sccc2n(Cc2cccc(Br)c2)c1=O	6	2	5	9	0	15	nt	nt	nt	nt	nt	nt	nt
COc1cc(NCCCCCCCN)c2ncccc2c1	89*	80*	95*	94*	-10	17	7	-2	70*	87*	63*	97*	4

Assay outcomes as filed in PubChem BioAssay.
